Experimental data published in ChEMBL document CHEMBL5653631, “A Potent and Selective ULK1 Inhibitor Suppresses Autophagy and Sensitizes Cancer Cells to Nutrient Stress” (iScience, 2018).

Legend:
[1] = biological target: Mitogen-activated protein kinase kinase kinase kinase 1 (Homo sapiens) (UniProt Q92918); experiment: Inhibition of human recombinant HPK1 at 500 nM related to control ULK1
[2] = biological target: Rho-associated protein kinase 1 (Homo sapiens) (UniProt Q13464); experiment: Inhibition of human recombinant ROCK1 at 500 nM related to control ULK1
[3] = biological target: Mitogen-activated protein kinase 10 (Homo sapiens) (UniProt P53779); experiment: Inhibition of human recombinant JNK3 at 500 nM related to control ULK1
[4] = biological target: Serine/threonine-protein kinase 32C (Homo sapiens) (UniProt Q86UX6); experiment: Inhibition of human recombinant YANK3 at 500 nM related to control ULK1
[5] = biological target: MAP kinase-activated protein kinase 2 (Homo sapiens) (UniProt P49137); experiment: Inhibition of human recombinant MAPKAPK2 at 500 nM related to control ULK1
[6] = biological target: G protein-coupled receptor kinase 5 (Homo sapiens) (UniProt P34947); experiment: Inhibition of human recombinant GPRK5 at 500 nM in presence of ATP by radiometric assay relative to control
[7] = biological target: Maternal embryonic leucine zipper kinase (Homo sapiens) (UniProt Q14680); experiment: Inhibition of human recombinant MELK at 500 nM in presence of ATP by radiometric assay relative to control
[8] = biological target: Proto-oncogene tyrosine-protein kinase ROS (Homo sapiens) (UniProt P08922); experiment: Inhibition of human recombinant ROS at 15 nM related to control ULK1
[9] = biological target: Rhodopsin kinase GRK7 (Homo sapiens) (UniProt Q8WTQ7); experiment: Inhibition of human recombinant GPRK7 at 15 nM related to control ULK1
[10] = biological target: Ephrin type-A receptor 4 (Homo sapiens) (UniProt P54764); experiment: Inhibition of human recombinant EphA4 at 15 nM in presence of ATP by radiometric assay relative to control
[11] = biological target: T1, Aurora kinase A (Homo sapiens) (UniProt O14965); experiment: Inhibition of human recombinant AurA at 15 nM in presence of ATP by radiometric assay relative to control
T1 sequence (whole entry): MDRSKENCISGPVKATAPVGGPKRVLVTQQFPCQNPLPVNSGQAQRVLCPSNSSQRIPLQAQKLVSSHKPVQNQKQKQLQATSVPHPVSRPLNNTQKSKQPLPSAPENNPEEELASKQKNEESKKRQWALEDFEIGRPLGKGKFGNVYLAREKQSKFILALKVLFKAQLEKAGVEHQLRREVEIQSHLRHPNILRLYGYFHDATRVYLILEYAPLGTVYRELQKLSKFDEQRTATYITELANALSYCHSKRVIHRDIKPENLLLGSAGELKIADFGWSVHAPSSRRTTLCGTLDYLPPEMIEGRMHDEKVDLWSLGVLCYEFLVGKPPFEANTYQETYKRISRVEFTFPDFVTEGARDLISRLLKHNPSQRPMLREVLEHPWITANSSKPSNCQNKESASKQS
How it was run: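 Panel of 327 recombinant human kinases, each assayed in vitro by radiometric activity assay in duplicate at a single inhibitor concentration per compound, chosen with reference to its ULK1 inhibition. Activity remaining was expressed as percent of vehicle control, and percent inhibition was calculated as 100 minus percent activity remaining.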

[12] = biological target: T2, Mitogen-activated protein kinase 13 (Homo sapiens) (UniProt O15264); experiment: Inhibition of human recombinant p38delta at 15 nM related to control ULK1
T2 sequence (whole entry): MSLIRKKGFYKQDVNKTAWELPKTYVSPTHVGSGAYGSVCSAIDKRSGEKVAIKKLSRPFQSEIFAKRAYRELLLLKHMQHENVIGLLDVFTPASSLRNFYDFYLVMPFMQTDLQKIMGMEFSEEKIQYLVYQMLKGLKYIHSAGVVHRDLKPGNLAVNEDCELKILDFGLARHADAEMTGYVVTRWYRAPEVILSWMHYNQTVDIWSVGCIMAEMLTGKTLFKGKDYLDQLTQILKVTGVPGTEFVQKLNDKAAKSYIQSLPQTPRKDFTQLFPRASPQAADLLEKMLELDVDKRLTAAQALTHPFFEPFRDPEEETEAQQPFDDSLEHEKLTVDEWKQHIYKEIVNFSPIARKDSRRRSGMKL

[13] = biological target: Phosphorylase b kinase gamma catalytic chain, skeletal muscle/heart isoform (Homo sapiens) (UniProt Q16816); experiment: Inhibition of human recombinant PHKg1 at 15 nM in presence of ATP by radiometric assay relative to control
[14] = biological target: Tyrosine-protein kinase Yes (Homo sapiens) (UniProt P07947); experiment: Inhibition of human recombinant YES at 15 nM related to control ULK1
[15] = biological target: Ribosomal protein S6 kinase alpha-2 (Homo sapiens) (UniProt Q15349); experiment: Inhibition of human recombinant RSK3 at 40 nM in presence of ATP by radiometric assay relative to control
[16] = biological target: Tyrosine-protein kinase Fyn (Homo sapiens) (UniProt P06241); experiment: Inhibition of human recombinant FYN at 40 nM related to control ULK1
[17] = biological target: Cyclin-dependent kinase-like 1 (Homo sapiens) (UniProt Q00532); experiment: Inhibition of human recombinant CDKL1 at 40 nM related to control ULK1
[18] = biological target: Epidermal growth factor receptor (Homo sapiens) (UniProt P00533); experiment: Inhibition of human recombinant EGFR at 40 nM related to control ULK1
[19] = biological target: Receptor-interacting serine/threonine-protein kinase 2 (Homo sapiens) (UniProt O43353); experiment: Inhibition of human recombinant RIPK2 at 40 nM related to control ULK1
Homo sapiens = species on record: Homo sapiens; experiment: Inhibition of human recombinant p70S6K at 40 nM related to control ULK1
[20] = biological target: Homeodomain-interacting protein kinase 3 (Homo sapiens) (UniProt Q9H422); experiment: Inhibition of human recombinant HIPK3 at 40 nM in presence of ATP by radiometric assay relative to control

Sequence of Phosphorylase b kinase gamma catalytic chain, skeletal muscle/heart isoform (Homo sapiens) (Q16816 whole entry, looked up, canonical isoform): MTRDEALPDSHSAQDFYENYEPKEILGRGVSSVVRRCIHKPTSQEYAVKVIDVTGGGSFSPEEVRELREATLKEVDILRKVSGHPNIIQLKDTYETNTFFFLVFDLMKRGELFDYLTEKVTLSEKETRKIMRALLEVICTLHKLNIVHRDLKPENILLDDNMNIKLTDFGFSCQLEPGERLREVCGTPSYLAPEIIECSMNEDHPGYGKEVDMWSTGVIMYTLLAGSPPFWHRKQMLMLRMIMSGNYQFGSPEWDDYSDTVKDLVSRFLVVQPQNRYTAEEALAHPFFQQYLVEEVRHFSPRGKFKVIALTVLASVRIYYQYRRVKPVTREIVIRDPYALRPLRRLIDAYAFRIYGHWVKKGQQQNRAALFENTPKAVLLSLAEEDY
Sequence of Ephrin type-A receptor 4 (Homo sapiens) (P54764 whole entry): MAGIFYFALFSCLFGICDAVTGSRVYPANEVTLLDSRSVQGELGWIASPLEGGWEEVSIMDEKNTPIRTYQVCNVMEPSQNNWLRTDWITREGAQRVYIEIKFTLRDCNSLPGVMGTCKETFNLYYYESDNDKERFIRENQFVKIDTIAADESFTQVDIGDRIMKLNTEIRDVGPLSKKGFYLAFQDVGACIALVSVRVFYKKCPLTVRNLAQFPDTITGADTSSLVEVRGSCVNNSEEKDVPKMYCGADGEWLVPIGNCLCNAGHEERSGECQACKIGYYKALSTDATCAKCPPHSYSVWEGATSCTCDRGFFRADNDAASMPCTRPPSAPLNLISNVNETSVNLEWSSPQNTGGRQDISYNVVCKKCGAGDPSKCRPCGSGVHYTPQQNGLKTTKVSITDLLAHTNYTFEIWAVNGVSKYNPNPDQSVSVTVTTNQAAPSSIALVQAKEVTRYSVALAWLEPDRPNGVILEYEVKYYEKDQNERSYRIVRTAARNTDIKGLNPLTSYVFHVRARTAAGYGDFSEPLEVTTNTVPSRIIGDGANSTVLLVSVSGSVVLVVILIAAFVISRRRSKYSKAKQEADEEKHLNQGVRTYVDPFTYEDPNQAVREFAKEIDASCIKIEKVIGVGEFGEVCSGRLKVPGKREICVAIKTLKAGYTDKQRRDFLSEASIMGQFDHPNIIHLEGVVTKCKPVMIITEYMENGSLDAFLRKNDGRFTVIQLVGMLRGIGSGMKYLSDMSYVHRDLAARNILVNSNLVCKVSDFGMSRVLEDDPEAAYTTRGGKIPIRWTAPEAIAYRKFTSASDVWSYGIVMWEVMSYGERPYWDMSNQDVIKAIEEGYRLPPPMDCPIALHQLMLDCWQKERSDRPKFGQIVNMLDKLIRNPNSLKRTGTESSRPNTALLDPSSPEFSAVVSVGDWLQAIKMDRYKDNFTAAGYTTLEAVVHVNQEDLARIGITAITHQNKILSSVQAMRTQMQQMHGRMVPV
Sequence of Receptor-interacting serine/threonine-protein kinase 2 (Homo sapiens) (O43353 whole entry): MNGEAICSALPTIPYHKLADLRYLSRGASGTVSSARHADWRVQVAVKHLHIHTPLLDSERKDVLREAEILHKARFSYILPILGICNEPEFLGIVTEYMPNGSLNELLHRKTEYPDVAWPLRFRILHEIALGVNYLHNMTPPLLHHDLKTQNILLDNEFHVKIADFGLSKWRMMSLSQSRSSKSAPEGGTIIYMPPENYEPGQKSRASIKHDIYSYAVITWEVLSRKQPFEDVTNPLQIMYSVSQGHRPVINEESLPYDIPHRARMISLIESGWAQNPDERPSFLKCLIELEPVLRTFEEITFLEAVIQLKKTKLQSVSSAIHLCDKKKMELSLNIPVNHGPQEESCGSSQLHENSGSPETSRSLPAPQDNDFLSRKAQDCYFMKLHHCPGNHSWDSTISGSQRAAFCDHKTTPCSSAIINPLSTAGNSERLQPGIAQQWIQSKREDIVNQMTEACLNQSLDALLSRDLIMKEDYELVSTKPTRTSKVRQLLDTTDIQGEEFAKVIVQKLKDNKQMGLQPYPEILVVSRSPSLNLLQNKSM
Sequence of Cyclin-dependent kinase-like 1 (Homo sapiens) (Q00532 whole entry): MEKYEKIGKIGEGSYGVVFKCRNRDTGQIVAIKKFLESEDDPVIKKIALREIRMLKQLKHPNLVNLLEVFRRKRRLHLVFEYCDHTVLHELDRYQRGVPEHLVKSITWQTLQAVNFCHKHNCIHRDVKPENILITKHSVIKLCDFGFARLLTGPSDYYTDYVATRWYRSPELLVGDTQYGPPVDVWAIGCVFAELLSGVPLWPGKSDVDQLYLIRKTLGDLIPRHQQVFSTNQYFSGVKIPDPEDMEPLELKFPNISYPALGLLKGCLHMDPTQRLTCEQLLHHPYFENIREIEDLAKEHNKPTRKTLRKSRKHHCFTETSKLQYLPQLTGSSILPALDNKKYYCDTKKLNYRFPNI
Sequence of Serine/threonine-protein kinase 32C (Homo sapiens) (Q86UX6 whole entry): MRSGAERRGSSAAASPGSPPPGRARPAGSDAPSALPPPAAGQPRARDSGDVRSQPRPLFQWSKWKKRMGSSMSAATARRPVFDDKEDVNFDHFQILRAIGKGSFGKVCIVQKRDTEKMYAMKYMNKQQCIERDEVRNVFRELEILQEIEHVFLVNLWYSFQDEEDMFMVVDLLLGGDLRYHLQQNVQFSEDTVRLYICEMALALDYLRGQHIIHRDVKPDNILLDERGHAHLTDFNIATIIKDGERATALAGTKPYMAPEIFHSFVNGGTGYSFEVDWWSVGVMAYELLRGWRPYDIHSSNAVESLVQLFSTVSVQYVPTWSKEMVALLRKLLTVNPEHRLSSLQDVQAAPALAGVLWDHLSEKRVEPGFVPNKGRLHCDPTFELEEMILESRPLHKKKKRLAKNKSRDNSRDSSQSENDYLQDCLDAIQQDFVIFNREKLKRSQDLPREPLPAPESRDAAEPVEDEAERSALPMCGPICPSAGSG
Sequence of Mitogen-activated protein kinase kinase kinase kinase 1 (Homo sapiens) (Q92918 whole entry, looked up): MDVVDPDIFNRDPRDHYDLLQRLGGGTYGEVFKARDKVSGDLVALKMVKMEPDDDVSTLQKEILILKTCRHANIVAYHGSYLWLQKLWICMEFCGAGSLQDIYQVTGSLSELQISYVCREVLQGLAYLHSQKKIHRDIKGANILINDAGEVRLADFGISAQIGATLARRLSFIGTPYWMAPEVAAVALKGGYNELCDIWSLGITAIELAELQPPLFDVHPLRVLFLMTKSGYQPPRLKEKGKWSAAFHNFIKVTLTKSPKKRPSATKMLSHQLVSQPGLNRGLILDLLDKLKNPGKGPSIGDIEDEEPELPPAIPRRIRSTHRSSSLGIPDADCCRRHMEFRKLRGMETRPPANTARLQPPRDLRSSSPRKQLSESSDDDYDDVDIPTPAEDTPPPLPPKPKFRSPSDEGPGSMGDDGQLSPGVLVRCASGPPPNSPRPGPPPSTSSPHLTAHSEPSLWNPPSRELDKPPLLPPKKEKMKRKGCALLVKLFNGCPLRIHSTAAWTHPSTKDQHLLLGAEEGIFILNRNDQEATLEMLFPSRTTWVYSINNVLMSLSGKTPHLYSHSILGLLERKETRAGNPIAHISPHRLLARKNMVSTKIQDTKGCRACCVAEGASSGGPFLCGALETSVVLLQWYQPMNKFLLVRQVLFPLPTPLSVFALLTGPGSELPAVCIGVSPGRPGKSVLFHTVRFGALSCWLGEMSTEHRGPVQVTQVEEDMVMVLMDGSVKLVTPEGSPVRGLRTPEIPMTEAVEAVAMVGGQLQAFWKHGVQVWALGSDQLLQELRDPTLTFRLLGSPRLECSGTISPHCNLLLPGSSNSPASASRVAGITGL
Sequence of G protein-coupled receptor kinase 5 (Homo sapiens) (P34947 whole entry, looked up): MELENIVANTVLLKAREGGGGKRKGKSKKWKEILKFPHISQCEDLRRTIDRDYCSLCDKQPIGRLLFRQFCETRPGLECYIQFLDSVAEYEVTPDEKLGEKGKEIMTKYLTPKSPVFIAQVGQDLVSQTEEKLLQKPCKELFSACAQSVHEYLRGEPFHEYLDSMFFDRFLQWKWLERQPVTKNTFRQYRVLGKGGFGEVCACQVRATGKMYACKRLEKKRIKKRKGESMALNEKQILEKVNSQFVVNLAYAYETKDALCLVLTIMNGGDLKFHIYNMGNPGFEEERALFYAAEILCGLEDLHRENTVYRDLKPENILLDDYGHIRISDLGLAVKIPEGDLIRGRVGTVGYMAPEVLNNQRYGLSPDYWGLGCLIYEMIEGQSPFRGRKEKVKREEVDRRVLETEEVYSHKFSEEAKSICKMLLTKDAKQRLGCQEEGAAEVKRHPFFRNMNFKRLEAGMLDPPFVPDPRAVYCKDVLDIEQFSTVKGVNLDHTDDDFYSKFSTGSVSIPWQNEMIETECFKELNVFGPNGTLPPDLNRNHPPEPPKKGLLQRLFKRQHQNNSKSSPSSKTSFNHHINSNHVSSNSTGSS
Sequence of Ribosomal protein S6 kinase alpha-2 (Homo sapiens) (Q15349 whole entry): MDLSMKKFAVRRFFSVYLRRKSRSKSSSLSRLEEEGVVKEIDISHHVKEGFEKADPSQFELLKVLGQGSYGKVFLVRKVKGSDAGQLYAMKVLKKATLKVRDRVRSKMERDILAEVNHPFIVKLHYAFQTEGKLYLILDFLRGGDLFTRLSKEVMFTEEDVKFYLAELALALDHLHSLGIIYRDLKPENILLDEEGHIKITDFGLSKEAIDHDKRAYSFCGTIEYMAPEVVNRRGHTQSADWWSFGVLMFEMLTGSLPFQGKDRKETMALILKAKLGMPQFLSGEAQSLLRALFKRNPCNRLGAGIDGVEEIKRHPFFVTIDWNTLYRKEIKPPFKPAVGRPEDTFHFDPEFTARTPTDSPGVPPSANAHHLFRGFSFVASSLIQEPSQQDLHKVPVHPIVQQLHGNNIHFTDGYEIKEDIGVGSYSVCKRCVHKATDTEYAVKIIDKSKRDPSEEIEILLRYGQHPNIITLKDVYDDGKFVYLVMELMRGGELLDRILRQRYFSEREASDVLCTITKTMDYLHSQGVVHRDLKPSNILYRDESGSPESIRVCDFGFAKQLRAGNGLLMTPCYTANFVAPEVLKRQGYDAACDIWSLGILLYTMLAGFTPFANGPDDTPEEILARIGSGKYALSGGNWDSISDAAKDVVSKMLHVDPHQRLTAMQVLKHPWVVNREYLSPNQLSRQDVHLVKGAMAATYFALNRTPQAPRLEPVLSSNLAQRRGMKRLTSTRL

Question: `CNC(=O)c1ccccc1Oc1nc(Nc2cc(OC)c(OC)c(OC)c2)ncc1Br` was tested. Which fold change (FC) [1] did it give?
Answer: 0.43

Question: What about the fold change (FC) [2] of the same compound?
Answer: 0

Question: And the fold change (FC) [3]?
Answer: 0.04

Question: And the fold change (FC) [4]?
Answer: 0

Question: And the fold change (FC) [5]?
Answer: 0

Question: And the inhibition [6]?
Answer: 1%

Question: And the inhibition [7]?
Answer: 0%

Question: Which results are given for `CC(C)[C@H](NC(=O)c1cc(-c2cnn3cc(-c4ccc(OCCN5CCCCC5)cc4)cnc23)cs1)C(F)(F)F`?
Answer: fold change (FC) [8]: 0; fold change (FC) [9]: 0; inhibition [10]: 0%; inhibition [11]: 13%; fold change (FC) [12]: 0.07; inhibition [13]: 51%; fold change (FC) [14]: 0.86

Question: How did the inhibition [15] turn out when `O=C(N[C@@H](C1CC1)C(F)(F)F)c1cc(-c2cnn3cc(-c4ccc(F)cc4)cnc23)cs1` was run?
Answer: 0%

Question: What about the fold change (FC) [16] of the same compound?
Answer: 0

Question: What about the fold change (FC) [17] of the same compound?
Answer: 0.21

Question: And the fold change (FC) [18]?
Answer: 0

Question: What about the fold change (FC) [19] of the same compound?
Answer: 0.41

Question: What about the fold change (FC) (Homo sapiens) of the same compound?
Answer: 0.03

Question: And the inhibition [20]?
Answer: 5%
